# Screening results (PubChem)
# CXCR6 inh: CXCR6 (human) receptor inhibition; O00574; CHO-K1 PathHunter CXCR6 beta-arrestin, luminescence; inhibition, % at 20 µM; actives 0.36% (n = 360,000); AID 602244; in the data active means inhibition above about 34%, passing the limit was not always enough;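 further: antagonist mode with CXCL16 agonist at 10 nM final; 0% = 10 nM CXCL16 with DMSO and 100% = unstimulated wells without agonist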
# APJ ag: APJ receptor agonism | CHO-K1 APJ PathHunter beta-arrestin, luminescence; 0% DMSO wells, 100% apelin | activation, % at 20 µM | actives 0.11% (n = 330,000) | AID 2520;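 active means activation more than six SD over the plate average, tested at 20 µM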;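 further: 0% = DMSO alone and 100% = apelin-13 at 10 nM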
#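 system = engineered CHO-K1 APJ arrestin reporter cells | input = 1000 cells per well | timing = overnight seeding, 90 min compound at 25 °C, 1 h detection | measured by = enzyme-fragment complementation luminescence | read-out = beta-arrestin recruitment to APJ as agonist activity, luminescent signal | control set = negative DMSO alone, positive Apelin-13 at 10 nM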
# EBI2 antag: antagonists of human EBI2 receptor; P32249; EBI2 beta-arrestin recruitment, luminescence, 7a,25-OHC stimulated; inhibition, % at 5 µM; actives 0.81% (n = 360,000); AID 651636; in the data active means inhibition above about 38%;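 further: enzyme fragment complementation signal reports receptor beta-arrestin coupling in cells; 0% = agonist plus DMSO wells and 100% = wells without agonist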
# Target sequence (P32249 whole entry, looked up, the tested form may be a part): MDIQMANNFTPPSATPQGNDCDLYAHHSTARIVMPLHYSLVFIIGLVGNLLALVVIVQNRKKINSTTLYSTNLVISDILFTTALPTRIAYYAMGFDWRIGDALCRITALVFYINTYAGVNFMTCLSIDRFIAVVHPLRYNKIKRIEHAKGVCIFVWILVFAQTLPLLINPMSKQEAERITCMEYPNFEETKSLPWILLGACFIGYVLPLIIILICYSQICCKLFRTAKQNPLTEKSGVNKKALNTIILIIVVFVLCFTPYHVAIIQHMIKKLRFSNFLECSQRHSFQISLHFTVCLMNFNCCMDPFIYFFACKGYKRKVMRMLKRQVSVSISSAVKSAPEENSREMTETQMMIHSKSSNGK
# CCR6 antag: antagonists of human CCR6 receptor; P51684; actives 0.49% (n = 340,000); CHO-K1 CCR6 PathHunter beta-arrestin, luminescence, CCL20-stimulated; inhibition, % at 20 µM; AID 493098;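 active means compounds whose inhibition of the agonist-driven luminescence signal at 20 µM reaches about 50%, limit read from the data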;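 further: cells stimulated with CCL20 at 14 nM final; plate controls were DMSO with CCL20 for no effect and DMSO without agonist for full effect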
# APJ antag: blocks the human apelin receptor APJ | CHO-K1 APJ beta-arrestin complementation, luminescence | inhibition, % at 20 µM | actives 0.32% (n = 330,000);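 active means inhibition above about 40% at 20 µM, limit read from the data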;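 further: cells challenged with 10 nM apelin-13 agonist together with compound; plate controls were apelin-13 plus DMSO wells for no effect and DMSO wells lacking apelin-13 for full effect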
# * = called active by the depositor; . = no result shown; ! = not active in a repeat. An excerpt weighted towards active compounds, which were near 1.5% of everything screened.
SMILES,CXCR6 inh,APJ ag,EBI2 antag,CCR6 antag,APJ antag
O=c1[nH]c2cc([N+](=O)[O-])c(NCCO)c([N+](=O)[O-])c2[nH]1,14,-7,6,29,27
COC(=O)[C@]1(Cc2ccccc2)N[C@H](CN(C)C(=O)Nc2ccc(OC)cc2)[C@@H]2C(=O)N(C)C(=O)[C@@H]21,-3,-4,-7,-4,-6
CCOC(=O)C1=NNC(C(=O)c2ccc(Cl)cc2)C1c1ccc(OC)cc1 (stereo not drawn),18,-13,12,48,65*
O=C1C2C3C=CC(CO)(O3)C2C(=O)N1c1ccccc1-c1ccccc1 (stereo not drawn),57*,-4,-12,102*,17
O=C(NNc1c2ccccc2nc2ccccc12)c1cccc(O)c1,24,-1,1,60*,27
COc1ccc(Oc2ccc(/C=C/C(=O)c3ccc(O)cc3)cc2[N+](=O)[O-])cc1,5,-4,79*,43,18
COc1ccc(C(=O)NNC(=S)NC(=O)C(C)(C)C)cc1,36,-9,5,62*,28
CCC(CC)C(=O)N(C)c1c(C)nc2c(OCc3ccc(Cl)cc3)cccn12,2,.,11,.,.
O=C(O)c1cccc(NC(=O)c2ccc3c(c2)C(=O)N(Cc2ccco2)C3=O)c1,0,-2,-6,12,6
CCc1ccc(/C=N/n2c(C)cc(C)c(C#N)c2=O)cc1,-5,2,-3,-2,-7
O=C(Nc1ccccc1N1CCOCC1)c1ccc(Br)o1,1,-4,7,51*,4
O=C1C=CC2(O[C@H](c3ccccc3)[C@@H](c3ccccc3)O2)[C@H](Sc2ccccc2O)C1,94*,.,72*,104*,.
Cc1ccc(N=Nc2ccc(O)c3ncccc23)cc1,4,.,8,8,.
C/C(CCC(C)C)=N\Nc1cc(C)c2ccccc2n1,35,0,-1,56*,43*
Cc1ccc(NS(=O)(=O)c2cc([N+](=O)[O-])ccc2NNC(=S)Nc2cccc(Cl)c2)c(C)c1,58*,.,16,81*,.
COC(=O)N/N=C/c1cc(N=Nc2ccccc2Cl)ccc1O,32,-5,1,58*,11
COc1ccc(NC(=O)COC(=O)c2cc([N+](=O)[O-])ccc2N2CCOCC2)cc1,10,9,1,113*,3
O=[N+]([O-])c1ccc(N2CCOCC2)cc1O,4,-3,4,14,-6
O=C(/C=C/c1ccc(Br)cc1)c1ccc(NC2=NCCCS2)cc1,5,-6,78*,21,8
C#CCOCCOCCOCCNc1nc(N2CCN(C(=O)CCCCCCCCCCNC(=O)[C@H]([C@@H](C)CC)n3cc(CCCCN=C(N)N)nn3)CC2)nc(N2CCN(C(=O)CCCCCCCCCCNC(=O)[C@H]([C@@H](C)CC)n3cc(CCCCN=C(N)N)nn3)CC2)n1,.,71*,.,.,27
Cc1ccc(O)c(N=Cc2cc(Cc3ccccc3)cc([N+](=O)[O-])c2O)c1,25,-1,-8,29,-13
CCOC(=O)C1CCN(C(=O)COc2cccc(C)c2)CC1,2,-6,11,9,-19
Cc1cc(N2C(=O)C(O)=C(C(=O)c3cc4ccccc4o3)C2c2cccc(Br)c2)no1 (stereo not drawn),5,-3,11,4,31
CCOc1ccc(Cl)cc1-c1cc(C(=O)NCc2cccc(C(F)(F)F)c2)[nH]n1,3,.,3,.,.
COc1ccccc1C(c1nnnn1Cc1ccccc1)N1CCN(C2CCCC2)CC1 (stereo not drawn),-7,-1,-3,5,-7
SMILES,CXCR6 inh,APJ ag,EBI2 antag,CCR6 antag,APJ antag
CC(=O)Nc1ccc(NCC(=O)c2ccccc2)cc1,51*,0,-15,28,11
COc1ccc(N2C(=O)c3ccccc3NC(=O)C2C(=O)NCC(C)C)cc1 (stereo not drawn),.,.,-8,.,.
CC(=O)n1cc(C(C[N+](=O)[O-])SCCN)c2ccccc21 (stereo not drawn),3,-2,-52,60*,1
COCCNC(=O)c1[nH]c(C(F)(F)F)nc1-c1ccccc1,2,.,0,.,.
O=C(Nc1nnc(C2CC2)s1)c1cc([N+](=O)[O-])ccc1N1CCCCC1,20,-3,12,72*,16
CCOC(=O)CN1C(=O)S/C(=C/c2cccc([N+](=O)[O-])c2O)C1=O,36,-8,19,56*,32
Cc1sc(NC(=O)c2ccco2)c(CN2CCCCC2)c1C,-5,-5,-2,26,-4
O=C(NC1CC1)c1ccc(CSCc2ccccc2Cl)o1,-1,-1,9,4,-2
Cc1cccc(N2CCN(C(=O)c3cc4c(=O)n(C)c5ccccc5c4n3C)CC2)c1C,2,-2,27,6,7
O=C(c1ccco1)N1CCN(C2CC(=O)N(c3ccc(F)c(Cl)c3)C2=O)CC1 (stereo not drawn),4,-2,1,-1,15
N/C(=N\OS(=O)(=O)c1ccc2ccccc2c1)c1cccnc1,-2,-3,-9,-16,6
Cc1ccc(C(=O)/C=C/C(=O)c2ccc(C)cc2)cc1,92*,-4,28,100*,33
COc1ccc(CCNC(=O)COC(=O)Cc2cccc3ccccc23)cc1,-2,5,-3,8,-3
NC(N)=N/N=C(\N=Nc1ccccc1)c1cccc2cccnc12,0,.,5,12,.
CCCCNc1c(-c2ccc(-c3ccc(C(C)=O)cc3)c(OC)c2)nc2cnccn12,-4,1,49*,16,-12
NC(=O)c1ccsc1NC(=O)COC(=O)/C=C/c1ccc([N+](=O)[O-])cc1,-22,-5,4,-2,-40
Cc1ccc2c(c1)c1ccc3c(c1n2C)C(=O)C=CC3=O,60*,-5,5,106*,40
COC(=O)C1=C(C)NC2=C(C(=O)CC(c3cccs3)C2)C1c1ccsc1 (stereo not drawn),33,.,22,58*,.
O=C1c2cccc3cccc(c23)C(=O)N1CC1CCN(CC(O)COc2ccc3ccccc3c2)CC1 (stereo not drawn),6,-5,57*,10,-11
COC(=O)C(Cc1ccccc1)NCC(=O)Nc1cccc(Cl)c1C (stereo not drawn),-2,-1,3,11,8
CCn1c(O)c(N=NC(=S)NCC2CCCO2)c2ccccc21 (stereo not drawn),47*,-6,3,66*,27
O=C1NC[C@H](c2ccccc2)OC(=O)[C@@H](Cc2ccc(F)cc2)CC/C=C/C[C@H]1CC(=O)N(CCO)Cc1ccccc1,37,.,4,33,.
O=C(/C=C/c1ccccc1)CCN1CCOCC1,4,.,2,17,.
O=[N+]([O-])c1ccc(N=NN(CCO)CCO)cc1,1,-3,5,11,9
Cc1cc(Br)ccc1SCC(=O)N1CCN(S(=O)(=O)c2ccccc2)CC1,1,-2,83*,5,-3
O=C1c2ccccc2C(c2nnnn2Cc2ccccc2)N1Cc1cccnc1 (stereo not drawn),13,.,1,.,.
CC(=O)NC(=S)NNC(=O)CCc1ccccc1,17,-4,0,-1,23
N#C/C(=C/c1ccc(-c2ccccc2[N+](=O)[O-])o1)C(N)=O,-11,0,-8,4,-6
CCOC(=O)c1c(SC)n(-c2ccccc2)c(=S)n(-c2ccccc2)c1=O,8,.,-8,10,.
CC(C)(C)C(=O)NC(=S)NNC(=O)c1sc2ccccc2c1Cl,62*,1,-12,73*,40
